Screening results: PubChem, several laboratories
Only some compounds are listed: those with a hit (about 4.3% of all), similar ones and a draw of the others.
RBBP9 inh = blocks human serine hydrolase RBBP9 | recombinant RBBP9, FP-Rh probe fluorescence polarization | inhibition, % at 7.94 µM | 0.2% of 220,000 active;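 active = inhibition above the campaign mean of all tested compounds plus 3 SD, cut at about 14% in these data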
Target sequence (O75884 whole entry, looked up): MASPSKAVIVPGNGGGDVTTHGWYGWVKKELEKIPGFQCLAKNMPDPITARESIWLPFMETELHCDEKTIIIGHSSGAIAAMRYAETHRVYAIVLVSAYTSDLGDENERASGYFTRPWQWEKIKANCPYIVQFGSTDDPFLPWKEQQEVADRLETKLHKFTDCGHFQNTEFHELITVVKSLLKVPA
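Test system: recombinant human RBBP9. Quantity: 2.5 µM RBBP9 dispensing solution, before mixing. Detection: FP readout at 525/598 nm. Reagent: Serine-hydrolase probe FP-Rh, 375 nM pre-mixing. Measure: % inhibition. Control set: DMSO-treated enzyme wells and wells lacking RBBP9. Buffer or medium: Tris-NaCl-Pluronic buffer, pH 8.0. Times: preincubation 30 min plus labeling 45 min at 25 °C.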
SUMO HTRF inh = blocks human SUMOylation mediated by UBC9. P63279. 0.36% of 290,000 active. AID 2006. inhibition, % at 35 µM. HTRF SUMOylation assay, SAE1/SAE2 + UBC9, in vitro; in the data active = inhibition above about 50%, passing the limit was not always enough
Target sequence (P63279 whole entry, looked up): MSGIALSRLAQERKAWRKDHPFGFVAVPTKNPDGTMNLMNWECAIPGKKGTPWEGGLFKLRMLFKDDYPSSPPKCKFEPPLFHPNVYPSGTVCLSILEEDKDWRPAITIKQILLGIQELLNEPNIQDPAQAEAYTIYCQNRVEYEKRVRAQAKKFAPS
UBC13 inh = human UBC13 polyubiquitination inhibition; inhibition, % at 20 µM; AID 485273; 0.47% of 330,000 active; P61088; UBC13 polyubiquitin chain formation, TR-FRET; in the data active = inhibition above about 45%, passing the limit was not always enough
Target sequence (P61088 whole entry, looked up): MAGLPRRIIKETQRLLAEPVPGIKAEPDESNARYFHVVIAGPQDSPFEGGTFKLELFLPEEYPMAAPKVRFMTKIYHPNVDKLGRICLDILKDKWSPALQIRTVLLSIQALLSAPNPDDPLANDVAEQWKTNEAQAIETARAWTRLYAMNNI
Rin1 Abl inh = blocks binding of human Rin1 to Abl; inhibition, % at 7.35 µM; 0.4% of 360,000 active; TR-FRET Rin1/Abl binding, biochemical; in the data active = inhibition above about 5%, passing the limit was not always enough
ALR inh = blocks human ALR sulfhydryl oxidase activity | 3.8% of 290,000 active | inhibition, % (no concentration beside the values) | P55789 | purified ALR, DTT oxidation, H2O2 HRP-luminol luminescence;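 active = mean replicate inhibition above about 79%, with every replicate also reaching it, limit read from the data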
PREPL inhibitor = inhibitors of human prolyl oligopeptidase-like enzyme PREPL. recombinant PREPL, fluorescence polarization activity-based probe. inhibition, % at 5.96 µM. 0.68% of 320,000 active. AID 2751; in the data active = inhibition above about 43%
Casp3 UBC13 ctr = caspase-3 inhibition (UBC13 counter-screen) | shares compounds with UBC13 inh | Recombinant caspase-3, Caspase-Glo 3/7 luminescence, 60 min | inhibition, % at 20 µM | 4% of 1,400 active | AID 488856;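 active = mean inhibition across replicates above about 26%, limit read from the data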
UBC13 confirm = human UBC13 polyubiquitin inhibition, confirmed; UBC13 polyubiquitination, TR-FRET, biochemical; inhibition, % at 10 µM; shares compounds with UBC13 inh; 68% of 1,400 active; AID 488859; in the data active = inhibition above about 45%
Large screens that a line does not name were inactive (follow-up assays come after a bar, where shown).

Cn1c(C(=O)N2CCOCC2)cc2c(=O)n3ccccc3nc21	SUMO HTRF inh inconclusive (no result: RBBP9 inh, ALR inh)
C/C(=N/NC(=O)CNC(=O)COc1ccccc1)c1ccco1	none (no result: ALR inh)
CCOc1ccc(NC(=O)Cn2c(=O)n(CCCC(=O)NC3CCN(Cc4ccccc4)CC3)c(=O)c3ccccc32)cc1	UBC13 inh 92 (no result: RBBP9 inh) | Casp3 UBC13 ctr inactive | UBC13 confirm 97
C#CCOCCOCCOCCNc1nc(N2CCN(C(=O)[C@H](CCCCN)n3cc(CN)nn3)CC2)nc(N2CCN(C(=O)[C@H](CCCCN)n3cc([C@@H](N)[C@H](C)CC)nn3)CC2)n1	UBC13 inh 109 (no result: RBBP9 inh, SUMO HTRF inh) | Casp3 UBC13 ctr inactive | UBC13 confirm 108
O=C1Cc2ccccc2Sc2ccc(O)cc21	UBC13 inh 51 | Casp3 UBC13 ctr inactive | UBC13 confirm inactive
CN[C@H]1CC[C@@H](c2ccc(Cl)c(Cl)c2)c2ccccc21	none (no result: UBC13 inh) | Casp3 UBC13 ctr inactive
C=C1/C=C(\C)C(C)(O)CC(O)CC(=O)C(O)C(O)C(C)CC(C)OC(=O)/C(C)=C/CC/C=C/C(OC)C(O)CC(C)C1 (centres undefined)	none (no result: RBBP9 inh, SUMO HTRF inh)
CC(=O)Nc1ccc(Nc2nc(C)nc3c2oc2ccccc23)cc1	none
Cc1cccc2c1-c1sc(C(=O)NCCCN3CCC(C)CC3)cc1CO2	UBC13 inh 53.2 (no result: RBBP9 inh) | Casp3 UBC13 ctr inactive | UBC13 confirm 86.2
Cc1cc2c(=O)n(C)c(SCC(=O)NCC3CCCO3)nc2s1 (centres undefined)	none (no result: RBBP9 inh, SUMO HTRF inh, UBC13 inh, ALR inh, PREPL inhibitor)
CSc1ccc(S(=O)(=O)Nc2ccc(S(=O)(=O)Nc3ccc(C)cc3)cc2)cc1	none
CN1CCN(C2Cc3ccccc3Sc3ccc(Cl)cc32)CC1 (centres undefined)	UBC13 inh 45 (no result: RBBP9 inh, SUMO HTRF inh) | Casp3 UBC13 ctr inactive | UBC13 confirm inactive
Oc1c(C(c2cccs2)N2CCN(c3cccc(Cl)c3)CC2)sc2ncnn12 (centres undefined)	UBC13 inh 52.7 | Casp3 UBC13 ctr inactive | UBC13 confirm inactive
COC(=O)c1c(NC(=S)NN2CCN(C)CC2)sc2c1CCC(C)C2 (centres undefined)	UBC13 inh 62 | Casp3 UBC13 ctr inactive | UBC13 confirm 91
CCN(C(=O)CN1C(=O)NC2(CCc3ccccc32)C1=O)C1CCCCC1 (centres undefined)	none (no result: RBBP9 inh, SUMO HTRF inh, ALR inh)
O=[N+]([O-])c1ccc2[nH]c(O)c(N=NC(=S)NCC3CCCO3)c2c1 (centres undefined)	UBC13 inh 91 (no result: ALR inh) | Casp3 UBC13 ctr inactive | UBC13 confirm 94
COc1ccc(C(O)c2ncc(-c3cccc(C(F)(F)F)c3)[nH]2)cc1 (centres undefined)	none (no result: RBBP9 inh, SUMO HTRF inh, UBC13 inh, ALR inh, PREPL inhibitor)
C#CCOCCOCCOCCNc1nc(N2CCN(C(=O)[C@H](CCCN=C(N)N)n3cc(C(N)[C@@H](C)CC)nn3)CC2)nc(N2CCN(C(=O)[C@H](CCCCN)n3cc([C@@H](N)[C@H](C)CC)nn3)CC2)n1 (some centres undefined)	UBC13 inh 95 (no result: RBBP9 inh, SUMO HTRF inh) | Casp3 UBC13 ctr inactive | UBC13 confirm 88
Cc1ccc(NNC(=O)c2c(C)noc2C)cc1Cl	none
Cc1nc2scc(-c3ccccc3)c2c(=O)n1N	none
O=C(COc1ccccc1)N1CCN=C1SCc1ccccc1	none (no result: ALR inh)
COn1c2c(c3c4no[n+]([O-])c4ccc31)CCCC2	none
CCOc1ccc(CCNC(=O)CS(=O)(=O)Cc2nc(-c3cccc(OC)c3)oc2C)cc1	none (no result: RBBP9 inh)
COc1ccc(CCNC(=O)Cn2c(=O)n(-c3ccc(C)c(F)c3)c(=O)c3sccc32)cc1OC	UBC13 inh 49.3 | Casp3 UBC13 ctr inactive | UBC13 confirm 45.5
CCOc1ccc(CN(C)C(=O)CNC(=O)C2CCCCC2)cc1OC	none (no result: RBBP9 inh)
C=CCn1c(=O)c(C(=O)Nc2ccccc2S(N)(=O)=O)c(O)c2ccccc21	UBC13 inh 46 | Casp3 UBC13 ctr inactive | UBC13 confirm inactive
